# In ChEMBL document CHEMBL1649552 (2009):
# Key:
# Assay type in all cases: functional
# [1] = tested on: Staphylococcus epidermidis; test: Antibacterial activity against methicillin-susceptible Staphylococcus epidermidis by CLSI M100-S17 method
# Streptococcus agalactiae [2] = test: Antibacterial activity against Streptococcus agalactiae assessed as intermediate isolates by CLSI M100-S17 method
# Outline: (§1)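 CLSI broth microdilution on clinical isolates, using frozen in-house-prepared panels of test and comparator agents. MICs were read after 20 to 24 h incubation at 35°C in ambient air. Susceptible/intermediate categories were assigned by CLSI M100-S17 guidelines.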
# Staphylococcus aureus [3] = test: Antibacterial activity against methicillin-susceptible Staphylococcus aureus assessed as intermediate isolates by CLSI M100-S17 method
# [4] = tested on: Staphylococcus epidermidis; test: Antibacterial activity against methicillin-resistant Staphylococcus epidermidis by CLSI M100-S17 method
# Staphylococcus aureus [5] = test: Antibacterial activity against methicillin-resistant Staphylococcus aureus assessed as susceptible isolates by CLSI M100-S17 method
# Staphylococcus aureus [6] = test: Antibacterial activity against methicillin-resistant Staphylococcus aureus by CLSI M100-S17 method
# Streptococcus pyogenes [7] = test: Antibacterial activity against Streptococcus pyogenes assessed as intermediate isolates by CLSI M100-S17 method; outline: as §1
# [8] = tested on: Staphylococcus epidermidis; test: Antibacterial activity against methicillin-susceptible Staphylococcus epidermidis assessed as intermediate isolates by CLSI M100-S17 method
# [9] = tested on: Staphylococcus epidermidis; test: Antibacterial activity against methicillin-susceptible Staphylococcus epidermidis assessed as susceptible isolates by CLSI M100-S17 method
# Streptococcus pyogenes [10] = test: Antibacterial activity against Streptococcus pyogenes assessed as resistant isolates by CLSI M100-S17 method
# Outline: (§2)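 Clinical isolates were tested by CLSI broth microdilution in frozen, in-house-prepared 96-well panels of the test agent and comparator agents. MICs were read and classed as susceptible, intermediate or resistant using CLSI M100-S17 breakpoints. The value is the share of isolates in each category.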
# [11] = tested on: Staphylococcus epidermidis; test: Antibacterial activity against methicillin-susceptible Staphylococcus epidermidis assessed as resistant isolates by CLSI M100-S17 method
# Staphylococcus aureus [12] = test: Antibacterial activity against methicillin-resistant Staphylococcus aureus assessed as intermediate isolates by CLSI M100-S17 method
# Streptococcus agalactiae [13] = test: Antibacterial activity against Streptococcus agalactiae assessed as resistant isolates by CLSI M100-S17 method; outline: as §2
# Staphylococcus aureus [14] = test: Antibacterial activity against methicillin-resistant Staphylococcus aureus assessed as resistant isolates by CLSI M100-S17 method
# [15] = tested on: Staphylococcus epidermidis; test: Antibacterial activity against methicillin-resistant Staphylococcus epidermidis assessed as susceptible isolates by CLSI M100-S17 method
# Streptococcus agalactiae [16] = test: Antibacterial activity against Streptococcus agalactiae by CLSI M100-S17 method
# Staphylococcus aureus [17] = test: Antibacterial activity against methicillin-susceptible Staphylococcus aureus assessed as resistant isolates by CLSI M100-S17 method
# [18] = tested on: Staphylococcus epidermidis; test: Antibacterial activity against methicillin-resistant Staphylococcus epidermidis assessed as resistant isolates by CLSI M100-S17 method
# Enterococcus faecalis [19] = test: Antibacterial activity against Enterococcus faecalis by CLSI M100-S17 method
# Streptococcus pyogenes [20] = test: Antibacterial activity against Streptococcus pyogenes assessed as susceptible isolates by CLSI M100-S17 method; outline: as §1
# Staphylococcus aureus [21] = test: Antibacterial activity against methicillin-susceptible Staphylococcus aureus assessed as susceptible isolates by CLSI M100-S17 method
# Streptococcus agalactiae [22] = test: Antibacterial activity against Streptococcus agalactiae assessed as susceptible isolates by CLSI M100-S17 method; outline: as §1
# Staphylococcus aureus [23] = test: Antibacterial activity against methicillin-susceptible Staphylococcus aureus by CLSI M100-S17 method
# Enterococcus faecium [24] = test: Antibacterial activity against Enterococcus faecium by CLSI M100-S17 method
# Enterococcus faecalis [25] = test: Antibacterial activity against Enterococcus faecalis assessed as resistant isolates by CLSI M100-S17 method
# Streptococcus pneumoniae [26] = test: Antibacterial activity against Streptococcus pneumoniae assessed as susceptible isolates by CLSI M100-S17 method; outline: as §1
# Enterococcus faecium [27] = test: Antibacterial activity against Enterococcus faecium assessed as intermediate isolates by CLSI M100-S17 method
# Enterococcus faecalis [28] = test: Antibacterial activity against Enterococcus faecalis assessed as intermediate isolates by CLSI M100-S17 method
# Enterococcus faecium [29] = test: Antibacterial activity against Enterococcus faecium assessed as susceptible isolates by CLSI M100-S17 method
# Enterococcus faecium [30] = test: Antibacterial activity against Enterococcus faecium assessed as resistant isolates by CLSI M100-S17 method
# Enterococcus faecalis [31] = test: Antibacterial activity against Enterococcus faecalis assessed as susceptible isolates by CLSI M100-S17 method
# Streptococcus pneumoniae [32] = test: Antibacterial activity against Streptococcus pneumoniae by CLSI M100-S17 method
# Streptococcus pyogenes [33] = test: Antibacterial activity against Streptococcus pyogenes by CLSI M100-S17 method
# Escherichia coli [34] = test: Antibacterial activity against Escherichia coli assessed as resistant isolates by CLSI M100-S17 method
# Enterobacter cloacae [35] = test: Antibacterial activity against Enterobacter cloacae by CLSI M100-S17 method
# Enterobacter cloacae [36] = test: Antibacterial activity against Enterobacter cloacae assessed as intermediate isolates by CLSI M100-S17 method
# Serratia marcescens [37] = test: Antibacterial activity against Serratia marcescens assessed as resistant isolates by CLSI M100-S17 method
# Proteus mirabilis [38] = test: Antibacterial activity against Proteus mirabilis by CLSI M100-S17 method
# Pseudomonas aeruginosa [39] = test: Antibacterial activity against Pseudomonas aeruginosa assessed as resistant isolates by CLSI M100-S17 method
# Escherichia coli [40] = test: Antibacterial activity against Escherichia coli assessed as susceptible isolates by CLSI M100-S17 method
# Klebsiella oxytoca [41] = test: Antibacterial activity against Klebsiella oxytoca assessed as intermediate isolates by CLSI M100-S17 method
# Enterobacter cloacae [42] = test: Antibacterial activity against Enterobacter cloacae assessed as resistant isolates by CLSI M100-S17 method
# Proteus mirabilis [43] = test: Antibacterial activity against Proteus mirabilis assessed as susceptible isolates by CLSI M100-S17 method
# Klebsiella oxytoca [44] = test: Antibacterial activity against Klebsiella oxytoca assessed as susceptible isolates by CLSI M100-S17 method
# Acinetobacter baumannii [45] = test: Antibacterial activity against Acinetobacter baumannii assessed as intermediate isolates by CLSI M100-S17 method
# Escherichia coli [46] = test: Antibacterial activity against Escherichia coli assessed as intermediate isolates by CLSI M100-S17 method
# Klebsiella pneumoniae [47] = test: Antibacterial activity against Klebsiella pneumoniae assessed as susceptible isolates by CLSI M100-S17 method
# Escherichia coli [48] = test: Antibacterial activity against Escherichia coli by CLSI M100-S17 method
# Pseudomonas aeruginosa [49] = test: Antibacterial activity against Pseudomonas aeruginosa assessed as susceptible isolates by CLSI M100-S17 method
# Proteus mirabilis [50] = test: Antibacterial activity against Proteus mirabilis assessed as resistant isolates by CLSI M100-S17 method
# Enterobacter cloacae [51] = test: Antibacterial activity against Enterobacter cloacae assessed as susceptible isolates by CLSI M100-S17 method
# Pseudomonas aeruginosa [52] = test: Antibacterial activity against Pseudomonas aeruginosa assessed as intermediate isolates by CLSI M100-S17 method
# Acinetobacter baumannii [53] = test: Antibacterial activity against Acinetobacter baumannii assessed as susceptible isolates by CLSI M100-S17 method
# Acinetobacter baumannii [54] = test: Antibacterial activity against Acinetobacter baumannii by CLSI M100-S17 method
# [55] = tested on: Staphylococcus epidermidis; test: Antibacterial activity against methicillin-resistant Staphylococcus epidermidis assessed as intermediate isolates by CLSI M100-S17 method
# Klebsiella oxytoca [56] = test: Antibacterial activity against Klebsiella oxytoca assessed as resistant isolates by CLSI M100-S17 method
# Klebsiella pneumoniae [57] = test: Antibacterial activity against Klebsiella pneumoniae assessed as resistant isolates by CLSI M100-S17 method
# Proteus mirabilis [58] = test: Antibacterial activity against Proteus mirabilis assessed as intermediate isolates by CLSI M100-S17 method
# Acinetobacter baumannii [59] = test: Antibacterial activity against Acinetobacter baumannii assessed as resistant isolates by CLSI M100-S17 method
# Pseudomonas aeruginosa [60] = test: Antibacterial activity against Pseudomonas aeruginosa by CLSI M100-S17 method
# [61] = tested on: Stenotrophomonas maltophilia; test: Antibacterial activity against Stenotrophomonas maltophilia by CLSI M100-S17 method
# Klebsiella pneumoniae [62] = test: Antibacterial activity against Klebsiella pneumoniae assessed as intermediate isolates by CLSI M100-S17 method
# Serratia marcescens [63] = test: Antibacterial activity against Serratia marcescens by CLSI M100-S17 method
# Serratia marcescens [64] = test: Antibacterial activity against Serratia marcescens assessed as intermediate isolates by CLSI M100-S17 method
compound,measurement,setting,value
CCC[C@@H]1C[C@@H](C(=O)N[C@@H]([C@H]2O[C@H](SC)[C@H](O)[C@@H](O)[C@H]2O)[C@H](C)Cl)N(C)C1 [CLINDAMYCIN],MIC50,[1],≤ 0.12 µg/mL
same,MIC90,[1],> 8 µg/mL
same,Activity,Streptococcus agalactiae [2],2.3%
same,Activity,Staphylococcus aureus [3],0.4%
same,MIC50,[4],> 8 µg/mL
same,Activity,Staphylococcus aureus [5],37.9%
same,MIC50,Staphylococcus aureus [6],> 8 µg/mL
same,MIC90,Staphylococcus aureus [6],> 8 µg/mL
same,Activity,Streptococcus pyogenes [7],0%
same,Activity,[8],0%
same,Activity,[9],61.1%
same,Activity,Streptococcus pyogenes [10],2.7%
same,Activity,[11],38.9%
same,Activity,Staphylococcus aureus [12],0.3%
same,Activity,Streptococcus agalactiae [13],12.5%
same,Activity,Staphylococcus aureus [14],61.8%
same,Activity,[15],10%
same,MIC50,Streptococcus agalactiae [16],≤ 0.06 µg/mL
same,MIC90,Streptococcus agalactiae [16],> 8 µg/mL
same,Activity,Staphylococcus aureus [17],8.6%
same,Activity,[18],90%
same,MIC50,Enterococcus faecalis [19],> 8 µg/mL
same,MIC90,Enterococcus faecalis [19],> 8 µg/mL
same,Activity,Streptococcus pyogenes [20],97.3%
same,Activity,Staphylococcus aureus [21],91%
same,Activity,Streptococcus agalactiae [22],85.2%
same,MIC50,Staphylococcus aureus [23],≤ 0.12 µg/mL
same,MIC90,Staphylococcus aureus [23],≤ 0.12 µg/mL
same,MIC50,Enterococcus faecium [24],> 8 µg/mL
same,MIC90,Enterococcus faecium [24],> 8 µg/mL
CC(=O)NC[C@H]1CN(c2ccc(N3CCOCC3)c(F)c2)C(=O)O1 [LINEZOLID],MIC50,[1],0.5 µg/mL
same,MIC90,[1],1 µg/mL
same,Activity,Staphylococcus aureus [3],0%
same,MIC50,[4],1 µg/mL
same,MIC90,[4],1 µg/mL
same,Activity,Enterococcus faecalis [25],0%
same,MIC50,Staphylococcus aureus [6],2 µg/mL
same,MIC90,Staphylococcus aureus [6],4 µg/mL
same,Activity,Streptococcus pneumoniae [26],100%
same,Activity,[8],0%
same,Activity,[9],100%
same,Activity,Enterococcus faecium [27],8.6%
same,MIC50,Streptococcus agalactiae [16],1 µg/mL
same,MIC90,Streptococcus agalactiae [16],1 µg/mL
same,Activity,Enterococcus faecalis [28],1.3%
same,MIC50,Enterococcus faecalis [19],2 µg/mL
same,MIC90,Enterococcus faecalis [19],2 µg/mL
same,Activity,Enterococcus faecium [29],91.4%
same,Activity,Enterococcus faecium [30],0%
same,Activity,Streptococcus pyogenes [20],100%
same,Activity,Staphylococcus aureus [21],100%
same,Activity,Enterococcus faecalis [31],98.7%
same,MIC50,Streptococcus pneumoniae [32],0.5 µg/mL
same,MIC90,Streptococcus pneumoniae [32],1 µg/mL
same,Activity,Streptococcus agalactiae [22],100%
same,MIC50,Streptococcus pyogenes [33],1 µg/mL
same,MIC90,Streptococcus pyogenes [33],1 µg/mL
same,MIC50,Staphylococcus aureus [23],2 µg/mL
same,MIC90,Staphylococcus aureus [23],2 µg/mL
same,MIC50,Enterococcus faecium [24],2 µg/mL
same,MIC90,Enterococcus faecium [24],2 µg/mL
GENTAMICIN,MIC90,[1],> 32 µg/mL
same,Activity,Staphylococcus aureus [3],0.1%
same,Activity,Escherichia coli [34],10.6%
same,MIC50,[4],16 µg/mL
same,MIC90,[4],> 32 µg/mL
same,MIC90,Enterobacter cloacae [35],1 µg/mL
same,Activity,Enterobacter cloacae [36],0%
same,Activity,Staphylococcus aureus [5],86.8%
same,MIC90,Staphylococcus aureus [6],> 32 µg/mL
same,Activity,Serratia marcescens [37],4.7%
same,MIC50,Proteus mirabilis [38],1 µg/mL
same,MIC90,Proteus mirabilis [38],2 µg/mL
same,Activity,Pseudomonas aeruginosa [39],20.9%
same,Activity,Escherichia coli [40],88.9%
same,Activity,Klebsiella oxytoca [41],2%
same,Activity,[8],10.2%
same,Activity,Enterobacter cloacae [42],3.6%
same,Activity,Proteus mirabilis [43],95.8%
same,Activity,[9],58.3%
same,Activity,Klebsiella oxytoca [44],97%
same,Activity,Acinetobacter baumannii [45],0%
same,Activity,Escherichia coli [46],0.5%
same,Activity,[11],31.5%
same,Activity,Klebsiella pneumoniae [47],96.7%
same,MIC90,Escherichia coli [48],16 µg/mL
same,Activity,Pseudomonas aeruginosa [49],60.1%
same,Activity,Staphylococcus aureus [12],0%
same,Activity,Proteus mirabilis [50],3.4%
same,Activity,Staphylococcus aureus [14],13.2%
same,Activity,[15],30%
same,Activity,Staphylococcus aureus [17],3.2%
same,Activity,[18],55%
same,Activity,Enterobacter cloacae [51],96.4%
same,Activity,Staphylococcus aureus [21],96.7%
same,Activity,Pseudomonas aeruginosa [52],19%
same,Activity,Acinetobacter baumannii [53],92%
same,MIC90,Acinetobacter baumannii [54],1 µg/mL
same,Activity,[55],15%
same,Activity,Klebsiella oxytoca [56],1%
same,Activity,Klebsiella pneumoniae [57],2.9%
same,Activity,Proteus mirabilis [58],0.8%
same,Activity,Acinetobacter baumannii [59],8%
same,MIC50,Pseudomonas aeruginosa [60],4 µg/mL
same,MIC90,Pseudomonas aeruginosa [60],> 32 µg/mL
same,MIC50,[61],32 µg/mL
same,MIC90,[61],> 32 µg/mL
same,Activity,Klebsiella pneumoniae [62],0.4%
same,MIC90,Staphylococcus aureus [23],1 µg/mL
same,MIC90,Serratia marcescens [63],1 µg/mL
same,Activity,Serratia marcescens [64],3.7%
